Test [1] can be described thus: HUVEC growth inhibition – cell-based, human, primary screen (AID 575;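 active means viability at or below 30% in both replicate assays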;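 further: 100% = median of untreated cell wells with 0.1% DMSO on each plate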). Particulars: HUVEC proliferation, CellTiter-Glo luminescence, 72 h; at 10 µM; stronger effect = lower value. An outline of the steps: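 Timing: 72 h treatment at 37 °C; material: HUVEC primary cells; technique: CellTiter-Glo luminescence measuring cellular ATP; controls: vehicle and MePR control wells; measure: percent of median DMSO-control luminescence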
For orientation: In ATP-based viability assays light output follows the ATP content of the culture.

Test [2] in a line: H69AR cell proliferation blockers – human, duplicate replicates, primary screen (AID 580;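 active means viability at or under a set limit in both replicates, limit being median viability minus 3 SD, cut at about 48% in these data, passing the limit was not always enough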;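 further: 100% = mean luminescence of untreated wells and 0% = no signal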). The following applies: H69AR lung tumor cells viability, ATP luminescence, 72 h; at 10 µM; stronger effect = lower value.
Test [3] can be described thus: MRP1 drug-resistance reversers in H69AR cells – cell-based, doxorubicin co-treatment, pilot screen (AID 601;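 active means viability loss from added drug above about 55%, and viability with drug at most 40%, in both replicates, limit read from the data, passing the limit was not always enough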). The following applies: CellTiter-Glo, 72 h, at 10 µM; for differential viability (reversal): stronger effect = higher value.
Test [4] in a line: yeast transport mutant growth inhibition pilot in 384-well plates, post-Golgi transport modulator project (AID 636). The following applies: absorbance 615 nm, about 18 h, stronger effect = higher value.
The nature of test [5]: growth suppression of yeast trafficking mutant, preliminary HTS, modulators of trafficking downstream of Golgi apparatus project, 1536-format plate, OD 615 nm (AID 637; in the data active means inhibition above about 30%). Particulars: yeast transport mutant growth, absorbance 615 nm, 18 h; stronger effect = higher value.
Where [6] appears, read: H69AR cells + 2 uM doxorubicin, measured here: viability with 2 uM doxorubicin, stronger effect = lower value.
The mark [7] stands for this setting: H69AR cells, compound alone cytotoxicity.

20 molecules from PubChem BioAssay can be followed below.

Activity calls are given as the source filed them. Unless noted, no stated cut-off is given here; in the data, active means inhibition above about 31%; inactive means the rest.

In the case of `O=C(COC(=O)c1ccc(NS(=O)(=O)c2ccc3c(c2)OCCO3)cc1)NCC1CCCO1` (stereo not given), the viability (commonly a read-out of living cells in per cent, often relative to untreated cells) is 104% (inactive) in test [1], 107% (inactive) in test [2], 95.8% in test [3] (setting [6]) and 107% in test [3] (setting [7]). In test [3] (H69AR cells + 2 uM doxorubicin), the differential viability (reversal) is 11.2% (inactive). Moreover, the results for the inhibition in test [4] and in test [5] were -1.69% (inactive) and -7.78% (inactive), respectively.

For the molecule `COc1ccc(OC(C)C(=O)N2CCN(c3ccccn3)CC2)cc1` (stereo not given), the viability is 106% (inactive) in test [1], 94.4% (inactive) in test [2], 89.3% in test [3] (setting [6]) and 94.4% in test [3] (setting [7]). In addition, the differential viability (reversal) in test [3] (H69AR cells + 2 uM doxorubicin) is 5.04% (inactive). Besides, the inhibition (commonly the change of the read-out against control, counted positive when it falls) in test [4] was -3.95% (inactive); in test [5], -0.32% (inactive).

For the molecule `CN(C)CCSc1nnc2sc3ccccc3n12`, the viability in test [1] was 94.2% (inactive); in test [2] it was 92.8% (inactive); in test [3] (setting [6]), 93.7%; in test [3] (setting [7]) it was 92.8%. In addition, the differential viability (reversal) in test [3] (H69AR cells + 2 uM doxorubicin) is -0.905% (inactive). Also, the inhibition is -5.92% (inactive) in test [4] and -5.08% (inactive) in test [5].

Turning to `CCC1(CC)C(=O)N(C)C(=O)NC1=NCc1ccccc1`, the viability in test [1] was 110% (inactive); in test [2] it was 93.1% (inactive); in test [3] (setting [6]), 94.7%; in test [3] (setting [7]) it was 93.1%. The differential viability (reversal) in test [3] (H69AR cells + 2 uM doxorubicin) is -1.67% (inactive). Further, the inhibition was -7.07% (inactive) in test [4] and 3.02% (inactive) in test [5].

As to `Cc1nc2cc(NC(=O)N3CC4(C)CC3CC(C)(C)C4)ccc2n1C` (stereo not given), the viability was 100% (inactive) in test [1], 89.7% (inactive) in test [2], 82.2% in test [3] (setting [6]) and 89.7% in test [3] (setting [7]). For the same molecule, the differential viability (reversal) in test [3] (H69AR cells + 2 uM doxorubicin) was 7.53% (inactive). The figures for the inhibition in test [4] and in test [5] were -6.71% (inactive) and -8.1% (inactive), respectively.

For `COc1ccccc1CNC(=O)C1CCN(S(=O)(=O)N2CCCCC2)CC1`, the viability in test [1] is 83.4% (inactive); in test [2], 81.7% (inactive); in test [3] (setting [6]), 80.2%; in test [3] (setting [7]), 81.7%. Besides, the differential viability (reversal) in test [3] (H69AR cells + 2 uM doxorubicin) is 1.51% (inactive). The inhibition was -1.97% (inactive) in test [4] and 3.81% (inactive) in test [5].

Take `CC1(C)CC(=O)c2cc(OCC(=O)N3CCN(c4ccccc4F)CC3)ccc2O1`: the viability in test [1] is 99.1% (inactive); in test [2] it was 91.8% (inactive); in test [3] (setting [6]) it was 88.9%; in test [3] (setting [7]) it was 91.8%. Also, in test [3] (H69AR cells + 2 uM doxorubicin), the differential viability (reversal) is 2.9% (inactive). Besides, the values for the inhibition in test [4] and in test [5] were -0.13% (inactive) and 2.06% (inactive), respectively.

As for `CSc1n[nH]c(NCc2ccccc2)n1`, the viability in test [1] is 96.5% (inactive); in test [2], 96.8% (inactive); in test [3] (setting [6]) it was 96.1%; in test [3] (setting [7]), 96.8%. For the same molecule, in test [3] (H69AR cells + 2 uM doxorubicin), the differential viability (reversal) is 0.755% (inactive). Besides, the figures for the inhibition in test [4] and in test [5] were -5.13% (inactive) and 1.43% (inactive), respectively.

`S=c1[nH]ncn1-c1ccccn1`: the viability is 81.6% (inactive) in test [1], 93.9% (inactive) in test [2], 98.6% in test [3] (setting [6]) and 93.9% in test [3] (setting [7]). In test [3] (H69AR cells + 2 uM doxorubicin), the differential viability (reversal) was -4.69% (inactive). Moreover, the results for the inhibition in test [4] and in test [5] were -5.33% (inactive) and -0.63% (inactive), respectively.

As for `c1ccc(-c2nc3nonc3c3nc4ccccc4n23)cc1`, the viability in test [1] was 93.8% (inactive); in test [2] it was 88.8% (inactive); in test [3] (setting [6]), 90.8%; in test [3] (setting [7]) it was 88.8%. Moreover, the differential viability (reversal) in test [3] (H69AR cells + 2 uM doxorubicin) is -1.96% (inactive). In addition, the inhibition in test [4] was -6.27% (inactive); in test [5] it was 1.9% (inactive).

Consider `O=C(Cn1cnc2sc(-c3ccccc3)cc2c1=O)N1CCOCC1`, for which the viability in test [1] was 116% (inactive); in test [2], 97% (inactive); in test [3] (setting [6]) it was 93.4%; in test [3] (setting [7]), 97%. Also, in test [3] (H69AR cells + 2 uM doxorubicin), the differential viability (reversal) was 3.61% (inactive). Besides, the figures for the inhibition in test [4] and in test [5] were -1.58% (inactive) and 1.75% (inactive), respectively.

Regarding `Cc1cc(N2C(=O)C(O)=C(C(=O)c3ccc(C)o3)C2c2cccs2)no1` (stereo not given), the viability is 64.2% (inactive) in test [1], 79.9% (inactive) in test [2], 84.5% in test [3] (setting [6]) and 79.9% in test [3] (setting [7]). For the same molecule, the differential viability (reversal) in test [3] (H69AR cells + 2 uM doxorubicin) was -4.59% (inactive). In addition, the inhibition is -2.13% (inactive) in test [4] and -6.03% (inactive) in test [5].

Take `CC(=O)c1ccc(NC(=O)CSc2nnc(-c3ccoc3C)n2Cc2ccccc2)cc1`: the viability in test [1] is 80.3% (inactive); in test [2] it was 93.5% (inactive); in test [3] (setting [6]), 89.6%; in test [3] (setting [7]), 93.5%. In addition, the differential viability (reversal) in test [3] (H69AR cells + 2 uM doxorubicin) was 3.91% (inactive). The values for the inhibition in test [4] and in test [5] were -2.27% (inactive) and -8.57% (inactive), respectively.

As to `CCOC(=O)c1nnn(-c2nonc2NC(C)=O)c1C`, the viability in test [1] was 91.7% (inactive); in test [2], 98.2% (inactive); in test [3] (setting [6]), 96.5%; in test [3] (setting [7]), 98.2%. Besides, the differential viability (reversal) in test [3] (H69AR cells + 2 uM doxorubicin) is 1.68% (inactive). In addition, the inhibition in test [4] is -0.65% (inactive); in test [5] it was -4.13% (inactive).

On to `Cc1cc2c(c(=O)n1CCN(C)C)C(c1ccncc1)C(C#N)=C(N)O2` (stereo not given), for which the viability in test [1] is 103% (inactive); in test [2], 103% (inactive); in test [3] (setting [6]), 102%; in test [3] (setting [7]) it was 103%. The differential viability (reversal) in test [3] (H69AR cells + 2 uM doxorubicin) is 0.98% (inactive). The inhibition was -2.37% (inactive) in test [4] and -6.51% (inactive) in test [5].

As for `CSc1nc2ccc(S(=O)(=O)N3CCOCC3)cc2s1`, the viability in test [1] was 101% (inactive); in test [2], 89.9% (inactive); in test [3] (setting [6]), 94.4%; in test [3] (setting [7]) it was 89.9%. Also, the differential viability (reversal) in test [3] (H69AR cells + 2 uM doxorubicin) is -4.54% (inactive). Moreover, the inhibition was -6.53% (inactive) in test [4] and 2.06% (inactive) in test [5].

In the case of `COC(=O)c1ccccc1NC(=O)c1noc2c1CC(C(C)(C)C)CC2` (stereo not given), the viability in test [1] was 112% (inactive); in test [2] it was 107% (inactive); in test [3] (setting [6]), 92.9%; in test [3] (setting [7]), 107%. Moreover, the differential viability (reversal) in test [3] (H69AR cells + 2 uM doxorubicin) was 14.2% (inactive). Also, the inhibition was -1.17% (inactive) in test [4] and 0.63% (inactive) in test [5].

Regarding `CCN(CC(=O)O)S(=O)(=O)c1cc(Cl)ccc1Cl`, the viability in test [1] is 96.5% (inactive); in test [2], 90.9% (inactive); in test [3] (setting [6]) it was 92%; in test [3] (setting [7]) it was 90.9%. In addition, the differential viability (reversal) in test [3] (H69AR cells + 2 uM doxorubicin) is -1.08% (inactive). Moreover, the inhibition in test [4] was -7.2% (inactive); in test [5], -1.75% (inactive).

With `Nc1nc(Nc2ccc(Cl)cc2Cl)nc(C(F)(F)F)n1`, the viability was 73.9% (inactive) in test [1], 89.8% (inactive) in test [2], 78% in test [3] (setting [6]) and 89.8% in test [3] (setting [7]). Besides, the differential viability (reversal) in test [3] (H69AR cells + 2 uM doxorubicin) is 11.7% (inactive). The values for the inhibition in test [4] and in test [5] were -5.6% (inactive) and 11.3% (inactive), respectively.

With `CCCCCCNC(=O)c1c(N)n(/N=C/c2ccco2)c2nc3ccccc3nc12`, the viability in test [1] was 53.7% (inactive); in test [2] it was 78.4% (inactive); in test [3] (setting [6]) it was 79.4%; in test [3] (setting [7]), 78.4%. Moreover, the differential viability (reversal) in test [3] (H69AR cells + 2 uM doxorubicin) is -0.96% (inactive). In addition, the inhibition in test [4] was -4.4% (inactive); in test [5], -0.16% (inactive).
